Measurements from ChEMBL document CHEMBL4052618, “Design, synthesis, SAR discussion, in vitro and in vivo evaluation of novel selective EGFR modulator to inhibit L858R/T790M double mutants” (Eur J Med Chem, 2017).
pIC50: −log10 of the molar value.

Assays:
[1] = tested on: A-431; assay: Antiproliferative activity against human A431 cells harboring wild-type EGFR; type: functional, cell-based
[2] = Half life in mouse liver microsomes; type: ADME, microsome
[3] = Half life in dog liver microsomes; type: ADME, Canis lupus familiaris, microsome
[4] = Intrinsic clearance in mouse liver microsomes; type: ADME, microsome; details: read-out: CLH
[5] = Half life in rat hepatocytes; type: ADME, cell-based, Hepatocyte
[6] = Intrinsic clearance in rat hepatocytes assessed per million cells; type: ADME, cell-based, Hepatocyte
[7] = Half life in Sprague-Dawley rat at 10 mg/kg, po administered via gavage by LC-MS/MS analysis; type: ADME, organism-based; details: in vivo
In short: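 Male Sprague-Dawley rats (200-240 g) were dosed either by tail vein at 1 mg/kg in 2% DMSO/20% PEG400/78% buffered saline or by oral gavage at 10 mg/kg in 0.5% methylcellulose. Blood was drawn by orbital sinus puncture at 2 min to 24 h into heparin, and plasma was analysed by LC/MS/MS in SRM mode. Parameters came from non-compartmental analysis.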

[8] = Cmax in Sprague-Dawley rat at 10 mg/kg, po administered via gavage after 24 hrs by LC-MS/MS analysis; type: ADME, organism-based; set-up: dose 10 mg/kg, route oral; details: in vivo
In short: (§1)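 Male Sprague-Dawley rats (200-240 g) received 1 mg/kg by tail-vein injection in 2% DMSO, 20% PEG400 and 78% buffered saline, or 10 mg/kg by oral gavage in 0.5% methylcellulose. Orbital sinus blood was drawn into heparinized tubes at 2, 5, 15 and 30 min and at 1, 2, 4, 8, 12 and 24 h, then centrifuged. Plasma was measured by LC/MS/MS in SRM mode, with non-compartmental analysis.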

[9] = AUC (0 to infinity) in Sprague-Dawley rat at 10 mg/kg, po administered via gavage by LC-MS/MS analysis; type: ADME, organism-based; set-up: dose 10 mg/kg, route oral, time infinity; details: in vivo
[10] = MRT in Sprague-Dawley rat at 10 mg/kg, po administered via gavage by LC-MS/MS analysis; type: ADME, organism-based; details: in vivo; in short: as §1
[11] = AUC (0 to 24 hrs) in Sprague-Dawley rat at 1 mg/kg, iv by LC-MS/MS analysis; type: ADME, organism-based; set-up: time < 24 hr, dose 1 mg/kg, route intravenous; details: in vivo
[12] = MRT in Sprague-Dawley rat at 1 mg/kg, iv by LC-MS/MS analysis; type: ADME, organism-based; details: in vivo; in short: as §1
[13] = tested on: NCI-H1975; assay: In vivo anti tumor activity against human NCI-H1975 cells xenografted in nude C.B-17 SCID mouse model assessed as relative tumor volume at 5 mg/kg, ig for 18 days measured twice a week relative to control; type: functional
In short: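 C.B-17 SCID mice received s.c. inoculation of 5 × 10^6 H1975 cells. At 100-150 mm3 they were randomized (n = 9 per group) and dosed intragastrically once daily for 18 days, with PBS as the control. Tumors were measured by caliper twice weekly, with V = length × width²/2. RTV = V/V0, and T/C% = treated mean RTV / control mean RTV × 100.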

[14] = tested on: Mus musculus; assay: Toxicity in nude C.B-17 SCID mouse model xenografted with human NCI-H1975 cells assessed as mortality at 5 to 20 mg/kg, ig for 18 days; type: organism-based; details: in vivo, po, 432 h
In short: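 H1975 xenografts were set up by subcutaneous inoculation of 5 × 10^6 cells into C.B-17 SCID mice. At a mean tumor volume of 100-150 mm3, mice were randomized into groups of n = 9. They were dosed intragastrically once daily for 18 days at 5, 10 or 20 mg/kg, given as 0.1 mL/10 g body weight. The control group received PBS, and tumors were caliper-measured twice weekly.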

[15] = target: Serine/threonine-protein kinase B-raf (Homo sapiens) (UniProt P15056); assay: Inhibition of BRAF (unknown origin) at 1 uM relative to control
[16] = target: Calcium/calmodulin-dependent protein kinase type II subunit beta (Homo sapiens) (UniProt Q13554); assay: Inhibition of CAMK2B (unknown origin) at 1 uM relative to control
[17] = target: Casein kinase I isoform epsilon (Homo sapiens) (UniProt P49674); assay: Inhibition of CSNK1E (unknown origin) at 1 uM relative to control
[18] = target: Fibroblast growth factor receptor 1 (Homo sapiens) (UniProt P11362); assay: Inhibition of FGFR1 (unknown origin) at 1 uM relative to control
[19] = target: Receptor-type tyrosine-protein kinase FLT3 (Homo sapiens) (UniProt P36888); assay: Inhibition of FLT3 (unknown origin) at 1 uM relative to control
[20] = target: Tyrosine-protein kinase Fyn (Homo sapiens) (UniProt P06241); assay: Inhibition of FYN (unknown origin) at 1 uM relative to control
[21] = target: Glycogen synthase kinase-3 beta (Homo sapiens) (UniProt P49841); assay: Inhibition of GSK3B (unknown origin) at 1 uM relative to control
[22] = target: Tyrosine-protein kinase Lyn (Homo sapiens) (UniProt P07948); assay: Inhibition of LYN-B (unknown origin) at 1 uM relative to control
[23] = target: Mitogen-activated protein kinase kinase kinase 9 (Homo sapiens) (UniProt P80192); assay: Inhibition of MAP3K9 (unknown origin) at 1 uM relative to control
[24] = target: Mitogen-activated protein kinase 1 (Homo sapiens) (UniProt P28482); assay: Inhibition of MAPK1 (unknown origin) at 1 uM relative to control
[25] = target: Hepatocyte growth factor receptor (Homo sapiens) (UniProt P08581); assay: Inhibition of MET (cMet) (unknown origin) at 1 uM relative to control
[26] = target: Serine/threonine-protein kinase Nek2 (Homo sapiens) (UniProt P51955); assay: Inhibition of NEK2 (unknown origin) at 1 uM relative to control
[27] = target: Protein kinase C gamma type (Homo sapiens) (UniProt P05129); assay: Inhibition of PRKCG (unknown origin) at 1 uM relative to control
[28] = target: cGMP-dependent protein kinase 1 (Homo sapiens) (UniProt Q13976); assay: Inhibition of PRKG1 (unknown origin) at 1 uM relative to control
[29] = target: Protein-tyrosine kinase 6 (Homo sapiens) (UniProt Q13882); assay: Inhibition of PTK6 (unknown origin) at 1 uM relative to control
[30] = target: Rho-associated protein kinase 2 (Homo sapiens) (UniProt O75116); assay: Inhibition of ROCK2 (unknown origin) at 1 uM relative to control
[31] = target: Proto-oncogene tyrosine-protein kinase ROS (Homo sapiens) (UniProt P08922); assay: Inhibition of ROS1 (unknown origin) at 1 uM relative to control
[32] = target: Ribosomal protein S6 kinase beta-1 (Homo sapiens) (UniProt P23443); assay: Inhibition of RPS6KB1 (unknown origin) at 1 uM relative to control
[33] = target: Tyrosine-protein kinase TXK (Homo sapiens) (UniProt P42681); assay: Inhibition of TXK (unknown origin) at 1 uM relative to control
[34] = organism: Homo sapiens; assay: Inhibition of 746 to 750 truncated EGFR (unknown origin) at 1 uM relative to control
[35] = target: Leucine-rich repeat serine/threonine-protein kinase 2 (Homo sapiens) (UniProt Q5S007); assay: Inhibition of LRRK2 (unknown origin) at 1 uM relative to control

Receptor-type tyrosine-protein kinase FLT3 (Homo sapiens), sequence (P36888 whole entry): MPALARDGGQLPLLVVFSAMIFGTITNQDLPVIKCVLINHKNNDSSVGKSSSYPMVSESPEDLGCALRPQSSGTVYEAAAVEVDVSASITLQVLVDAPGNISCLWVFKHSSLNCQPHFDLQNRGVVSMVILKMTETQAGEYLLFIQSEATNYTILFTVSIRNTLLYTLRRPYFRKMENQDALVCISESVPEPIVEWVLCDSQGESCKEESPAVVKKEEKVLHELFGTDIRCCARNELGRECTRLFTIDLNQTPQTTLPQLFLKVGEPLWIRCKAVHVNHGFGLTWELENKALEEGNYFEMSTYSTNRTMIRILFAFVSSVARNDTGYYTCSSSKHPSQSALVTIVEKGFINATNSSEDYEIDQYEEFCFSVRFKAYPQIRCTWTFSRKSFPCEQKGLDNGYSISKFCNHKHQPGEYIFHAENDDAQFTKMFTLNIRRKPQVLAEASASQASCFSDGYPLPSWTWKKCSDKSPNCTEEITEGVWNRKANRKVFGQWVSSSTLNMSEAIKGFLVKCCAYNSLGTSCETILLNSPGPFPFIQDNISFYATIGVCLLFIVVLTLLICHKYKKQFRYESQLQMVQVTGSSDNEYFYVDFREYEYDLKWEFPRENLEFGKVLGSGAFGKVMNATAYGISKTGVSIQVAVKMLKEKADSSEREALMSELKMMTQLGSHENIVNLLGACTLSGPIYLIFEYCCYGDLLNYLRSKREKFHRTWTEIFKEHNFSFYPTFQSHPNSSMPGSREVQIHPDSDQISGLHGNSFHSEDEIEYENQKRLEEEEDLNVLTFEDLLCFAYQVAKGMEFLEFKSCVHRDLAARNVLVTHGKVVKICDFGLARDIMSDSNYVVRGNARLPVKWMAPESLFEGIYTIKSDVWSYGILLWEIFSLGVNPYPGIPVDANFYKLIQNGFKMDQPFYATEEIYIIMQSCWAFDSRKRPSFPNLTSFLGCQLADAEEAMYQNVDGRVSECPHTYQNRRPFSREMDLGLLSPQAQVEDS
Ribosomal protein S6 kinase beta-1 (Homo sapiens), sequence (P23443 whole entry, looked up): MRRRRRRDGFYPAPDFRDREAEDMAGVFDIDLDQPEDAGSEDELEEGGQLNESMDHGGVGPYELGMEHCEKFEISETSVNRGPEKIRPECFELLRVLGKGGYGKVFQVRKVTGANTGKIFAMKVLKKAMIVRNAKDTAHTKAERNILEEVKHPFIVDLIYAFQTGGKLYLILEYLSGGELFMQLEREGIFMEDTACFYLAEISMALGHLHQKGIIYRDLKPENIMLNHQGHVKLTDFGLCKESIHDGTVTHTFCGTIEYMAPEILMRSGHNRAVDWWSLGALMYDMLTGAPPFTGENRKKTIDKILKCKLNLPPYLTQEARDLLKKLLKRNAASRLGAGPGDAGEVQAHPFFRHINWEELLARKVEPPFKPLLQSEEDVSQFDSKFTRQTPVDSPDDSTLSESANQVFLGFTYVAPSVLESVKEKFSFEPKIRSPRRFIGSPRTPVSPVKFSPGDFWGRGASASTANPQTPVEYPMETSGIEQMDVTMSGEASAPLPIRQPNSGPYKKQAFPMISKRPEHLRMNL
Protein-tyrosine kinase 6 (Homo sapiens), sequence (Q13882 whole entry, looked up): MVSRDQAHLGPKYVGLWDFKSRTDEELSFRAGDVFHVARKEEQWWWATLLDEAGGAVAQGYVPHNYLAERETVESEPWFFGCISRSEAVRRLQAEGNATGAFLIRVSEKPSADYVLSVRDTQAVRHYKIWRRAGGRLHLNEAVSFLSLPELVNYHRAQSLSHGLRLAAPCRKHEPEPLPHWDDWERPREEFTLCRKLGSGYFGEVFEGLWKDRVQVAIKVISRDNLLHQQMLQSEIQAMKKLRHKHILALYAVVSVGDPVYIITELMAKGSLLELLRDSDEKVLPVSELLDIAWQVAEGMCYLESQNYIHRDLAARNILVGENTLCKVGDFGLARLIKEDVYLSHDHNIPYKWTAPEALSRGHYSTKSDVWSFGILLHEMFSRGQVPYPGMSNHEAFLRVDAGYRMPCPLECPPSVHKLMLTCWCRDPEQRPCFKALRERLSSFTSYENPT
Tyrosine-protein kinase Fyn (Homo sapiens), sequence (P06241 2-537 limits assumed): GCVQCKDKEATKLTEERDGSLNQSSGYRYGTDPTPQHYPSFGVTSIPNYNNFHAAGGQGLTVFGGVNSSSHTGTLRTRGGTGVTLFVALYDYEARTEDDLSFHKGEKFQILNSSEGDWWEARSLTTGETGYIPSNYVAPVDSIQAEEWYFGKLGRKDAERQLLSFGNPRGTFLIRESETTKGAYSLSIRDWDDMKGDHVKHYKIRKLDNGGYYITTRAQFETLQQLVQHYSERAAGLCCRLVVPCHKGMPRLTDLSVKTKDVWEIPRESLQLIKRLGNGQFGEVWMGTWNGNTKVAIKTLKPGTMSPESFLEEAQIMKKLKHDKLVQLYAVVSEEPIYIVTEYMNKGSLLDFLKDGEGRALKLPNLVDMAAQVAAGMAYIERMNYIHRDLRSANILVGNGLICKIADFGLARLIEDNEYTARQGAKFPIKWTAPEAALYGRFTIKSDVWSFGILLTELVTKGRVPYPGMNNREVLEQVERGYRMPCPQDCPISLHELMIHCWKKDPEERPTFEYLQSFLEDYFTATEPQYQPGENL
Fibroblast growth factor receptor 1 (Homo sapiens), sequence (P11362 22-822 limits assumed): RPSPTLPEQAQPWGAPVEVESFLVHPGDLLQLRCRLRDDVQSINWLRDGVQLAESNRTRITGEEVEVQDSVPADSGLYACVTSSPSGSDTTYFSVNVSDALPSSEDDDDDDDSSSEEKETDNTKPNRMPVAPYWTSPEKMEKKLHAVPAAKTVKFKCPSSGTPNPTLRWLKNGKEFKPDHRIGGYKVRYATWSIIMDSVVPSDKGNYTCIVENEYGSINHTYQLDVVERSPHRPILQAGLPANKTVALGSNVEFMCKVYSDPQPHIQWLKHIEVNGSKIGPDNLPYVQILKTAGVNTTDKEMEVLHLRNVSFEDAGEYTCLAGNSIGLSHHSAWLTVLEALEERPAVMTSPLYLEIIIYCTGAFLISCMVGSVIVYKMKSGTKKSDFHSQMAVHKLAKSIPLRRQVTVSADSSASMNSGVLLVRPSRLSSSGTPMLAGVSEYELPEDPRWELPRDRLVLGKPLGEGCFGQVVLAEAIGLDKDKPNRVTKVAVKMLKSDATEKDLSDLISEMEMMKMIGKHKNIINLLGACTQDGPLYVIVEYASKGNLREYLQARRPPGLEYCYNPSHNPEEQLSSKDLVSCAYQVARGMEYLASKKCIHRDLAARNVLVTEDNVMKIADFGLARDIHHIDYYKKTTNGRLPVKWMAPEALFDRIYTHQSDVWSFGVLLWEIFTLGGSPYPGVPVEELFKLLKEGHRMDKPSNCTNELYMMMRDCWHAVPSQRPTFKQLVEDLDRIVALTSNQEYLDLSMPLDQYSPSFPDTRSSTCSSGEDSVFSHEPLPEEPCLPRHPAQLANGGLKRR
Rho-associated protein kinase 2 (Homo sapiens), sequence (O75116 whole entry, looked up): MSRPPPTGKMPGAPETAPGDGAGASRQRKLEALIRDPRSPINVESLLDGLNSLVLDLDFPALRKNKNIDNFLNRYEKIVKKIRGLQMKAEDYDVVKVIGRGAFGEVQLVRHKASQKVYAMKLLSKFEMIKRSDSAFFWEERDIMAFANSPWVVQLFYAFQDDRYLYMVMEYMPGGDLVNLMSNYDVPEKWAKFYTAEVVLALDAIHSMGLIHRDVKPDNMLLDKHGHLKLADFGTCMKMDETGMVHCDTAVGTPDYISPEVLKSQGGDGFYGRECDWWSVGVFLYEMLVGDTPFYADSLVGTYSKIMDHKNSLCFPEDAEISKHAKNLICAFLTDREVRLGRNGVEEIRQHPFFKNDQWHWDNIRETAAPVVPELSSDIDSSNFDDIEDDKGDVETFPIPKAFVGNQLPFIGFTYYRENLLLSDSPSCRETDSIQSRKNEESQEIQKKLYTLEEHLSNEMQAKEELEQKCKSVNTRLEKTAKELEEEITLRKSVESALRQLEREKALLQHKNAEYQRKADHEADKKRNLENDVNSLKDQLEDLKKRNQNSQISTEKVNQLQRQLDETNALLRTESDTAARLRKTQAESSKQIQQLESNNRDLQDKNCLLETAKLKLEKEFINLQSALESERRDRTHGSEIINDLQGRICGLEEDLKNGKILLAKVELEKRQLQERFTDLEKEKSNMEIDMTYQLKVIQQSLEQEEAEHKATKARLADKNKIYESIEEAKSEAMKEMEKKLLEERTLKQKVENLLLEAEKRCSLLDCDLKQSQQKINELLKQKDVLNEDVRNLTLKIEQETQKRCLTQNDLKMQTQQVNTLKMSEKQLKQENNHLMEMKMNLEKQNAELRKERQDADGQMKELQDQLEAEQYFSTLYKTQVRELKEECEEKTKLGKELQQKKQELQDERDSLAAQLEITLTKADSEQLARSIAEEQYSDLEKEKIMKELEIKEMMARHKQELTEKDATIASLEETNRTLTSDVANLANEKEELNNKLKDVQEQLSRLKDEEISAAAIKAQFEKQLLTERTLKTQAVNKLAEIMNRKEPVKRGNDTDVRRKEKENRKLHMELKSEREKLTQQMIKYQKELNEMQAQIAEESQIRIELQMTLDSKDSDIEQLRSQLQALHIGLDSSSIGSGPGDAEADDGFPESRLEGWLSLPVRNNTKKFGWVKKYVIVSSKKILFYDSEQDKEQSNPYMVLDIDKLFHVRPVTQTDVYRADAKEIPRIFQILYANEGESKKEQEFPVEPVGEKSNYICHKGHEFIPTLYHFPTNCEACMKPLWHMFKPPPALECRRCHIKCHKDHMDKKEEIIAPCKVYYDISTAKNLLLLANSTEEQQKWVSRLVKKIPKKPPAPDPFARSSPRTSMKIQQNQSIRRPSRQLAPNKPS
Mitogen-activated protein kinase 1 (Homo sapiens), sequence (P28482 whole entry): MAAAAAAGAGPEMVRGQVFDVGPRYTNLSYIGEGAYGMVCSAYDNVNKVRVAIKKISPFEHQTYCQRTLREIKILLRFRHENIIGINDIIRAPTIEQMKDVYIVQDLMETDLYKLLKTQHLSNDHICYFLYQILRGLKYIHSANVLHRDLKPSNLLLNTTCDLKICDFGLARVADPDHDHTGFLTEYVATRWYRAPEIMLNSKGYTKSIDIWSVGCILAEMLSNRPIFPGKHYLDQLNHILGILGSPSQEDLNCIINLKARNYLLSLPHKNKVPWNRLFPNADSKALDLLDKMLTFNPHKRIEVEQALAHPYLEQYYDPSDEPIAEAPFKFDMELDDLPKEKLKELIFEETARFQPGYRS

Compound: C=CC(=O)Nc1cc(Nc2nccc(-c3cn4c5c(cccc35)CCC4)n2)c(OC)cc1N(C)CCN(C)C
- pIC50 [1]: 6.06
- half-life [2]: 0.198 h
- half-life [3]: 0.525 h
- CLint scaled [4]: 457 mL/min/kg
- half-life [5]: 0.55 h
- CLH [6]: 21 µL/min/10^6 cells
- half-life [7]: 4.1 h
- Cmax [8]: 111 ng/mL
- AUC(0-inf) [9]: 1020 ng·h/mL
- MRT [10]: 5.7 h
- AUC(0-t) at 24 h [11]: 190 ng·h/mL
- MRT [12]: 4.7 h
- T/C [13]: 56.4%
- Activity [14]: Non-Toxic
- inhibition [15]: 20%
- inhibition [16]: 14%
- inhibition [17]: 3%
- inhibition [18]: 7%
- inhibition [19]: 56%
- inhibition [20]: 7%
- inhibition [21]: 7%
- inhibition [22]: 15%
- inhibition [23]: 87%
- inhibition [24]: -3%
- inhibition [25]: -2%
- inhibition [26]: 7%
- inhibition [27]: -2%
- inhibition [28]: 5%
- inhibition [29]: 83%
- inhibition [30]: 0%
- inhibition [31]: 94%
- inhibition [32]: -10%
- inhibition [33]: 88%
- inhibition [34]: 110%
- inhibition [35]: 90%
